Measured values published in PubChem BioAssay.
Records with an inconclusive call do not appear. Active and inactive are the calls of the source.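 Rule for the calls, unless noted: active = growth inhibition above 25% in both replicates, a cutoff set 3 SD above the mean; inconclusive = above 25% in only one replicate; inactive = the rest.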

Assays:
[1] = OD615 S. cerevisiae growth inhibition, permissive medium, pilot counter-assay, permissive growth control for S. cerevisiae lifespan shortening project (AID 705); settings: OD615, 24 h, at 10 µM, stronger effect = higher value
Procedure, shortened: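 System: S. cerevisiae with engineered DeaD lifespan system / Measured by: absorbance (optical density) at 615 nm / Read-out: reduction in yeast growth (OD615) / Times: 4 h cell pre-growth, 24 h exposure at 30 °C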

[2] = Restrictive medium S. cerevisiae growth inhibition, OD615, pilot screen of yeast lifespan reduction project, restrictive growth control (AID 706;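 active = growth inhibition above a set limit, 3 SD over mean compound inhibition, in both replicates, cut at about 43% in these data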;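 note: modified DeaD lifespan yeast strain shifted to restrictive glucose medium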); settings: OD615, 48 h, at 10 µM, stronger effect = higher value
Procedure, shortened: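 System: Engineered S. cerevisiae DeaD strain | Buffer or medium: Glucose-based CSMM-D restrictive medium | Schedule: 4 h pre-incubation, 48 h exposure at 30 °C | Technique: Optical density at 615 nm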

[3] = viability gain of MRP-1-high H69AR cells under doxorubicin, pilot screen, MRP-1 activator project, CellTiter-Glo, duplicate (AID 807;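 active = viability increase at or above a cutoff of the median across tested compounds plus 3 SD, cut at about 8.5% in these data, passing the limit was not always enough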;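 note: compound pretreatment 18-22 h then 72 h combined with doxorubicin; 0% = doxorubicin alone and 100% = vehicle without doxorubicin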); settings: H69AR viability with doxorubicin, CellTiter-Glo luminescence; at 10 µM; stronger effect = higher value
[4] = growth suppression of beta-catenin knockout HCT116, pilot screen, human colon tumor cells (AID 823;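 active = cell viability at or below a set limit in both duplicate runs, the limit being the all-compound median minus 4 SD, cut at about 23% in these data, passing the limit was not always enough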;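 note: 0% = wells killed by 20 µM Hyamine and 100% = untreated DMSO cell wells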); settings: CellTiter-Glo, 60 h, at 10 µM, stronger effect = lower value
[5] = growth suppression of PTEN-deleted HCT116, pilot screen, cell-based, HCT116 clonal line, CellTiter-Glo (AID 824;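 active = viability at or below 27.92% in each of two runs, the all-compound median minus 4 SD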;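 note: 0% = 20 µM Hyamine control and 100% = vehicle cell control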); settings: 60 h, at 10 µM, stronger effect = lower value
[6] = inhibitors of the yeast RAM network, pilot screen, dse1pr::URA3 reporter, 5-FOA selection (AID 869;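 active = inhibition over a set limit, the all-compound mean plus 3 SD, in both replicate runs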;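 note: 0% = DMSO wells with no growth and 100% = 10 µM 1-NA-PP1 with full growth; RAM network block rescues cells from 5-FOA so hits raise OD615 growth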); settings: S. cerevisiae dse1pr::URA3 5-FOA growth, OD615, 2 d; at 10 µM; stronger effect = higher value; strain carries analog-sensitive mutant Cbk1 kinase
[7] = RAM signaling pathway blockade in yeast – S. cerevisiae, Pdr1DBD-CYC8 efflux-inhibited sensitized strain, primary screen (AID 1298;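 active = RAM network inhibition above 8.4% in each of two replicates, 3 SD over the compound average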;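 note: 0% = DMSO untreated cells without growth and 100% = 10 µM 1-NA-PP1 full growth; higher means more yeast growth rescued from 5-FOA killing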); settings: S. cerevisiae cbk1-as DSE1-URA3 strain, 5-FOA growth OD615, 2 d; at 50 µM; stronger effect = higher value

CCOC(=O)Cn1c(=O)oc2cc(S(=O)(=O)N(C)Cc3ccco3)ccc21
inactive: growth inhibition [1] -13.2% | growth inhibition [2] -14% | viability increase [3] -4.08% | viability [4] 99.9% | viability [5] 94.1% | inhibition [6] 3.37% | RAM network inhibition [7] 4.56%

CCn1c2ccccc2c2cc(NC(=O)C3CCN(S(=O)(=O)c4cccs4)CC3)ccc21
inactive: growth inhibition [1] -8.9% | growth inhibition [2] -16.2% | viability increase [3] -5.99% | viability [4] 59.3% | viability [5] 66.2% | inhibition [6] 0.19% | RAM network inhibition [7] 4.66%

Nc1nc(NC(=O)c2cccc(S(=O)(=O)N3CCCCCC3)c2)nc(-c2ccccc2)n1
inactive: growth inhibition [1] -1.66% | growth inhibition [2] 6.65% | viability increase [3] -4.04% | viability [4] 74.8% | viability [5] 74.4% | inhibition [6] 3.56% | RAM network inhibition [7] 4.53%

COc1ccccc1CNC(=O)CS(=O)Cc1nc(-c2ccccc2C)oc1C (configuration not stated)
inactive: growth inhibition [1] -4.17% | growth inhibition [2] 12.7% | viability increase [3] -0.18% | viability [4] 101% | viability [5] 93.4% | inhibition [6] 1.66% | RAM network inhibition [7] 2.33%

COc1ccc2nc(NC(=O)C3COc4ccccc4O3)sc2c1 (configuration not stated)
inactive: growth inhibition [1] -5.73% | growth inhibition [2] -9.21% | viability increase [3] 2.25% | viability [4] 100% | viability [5] 91.7% | inhibition [6] 2.08% | RAM network inhibition [7] 2.86%

CCOc1cccc(=O)c2c(C)n(CC3CCCO3)c(C)c12 (configuration not stated)
inactive: growth inhibition [1] -3.19% | growth inhibition [2] -1.17% | viability increase [3] -2.8% | viability [4] 92.5% | viability [5] 90.4% | inhibition [6] 0.73% | RAM network inhibition [7] -1.39%

Cc1ccc(C(=O)Nc2cccc(C(=O)O)c2)cc1S(=O)(=O)N1CCCCC1
inactive: growth inhibition [1] 5.02% | growth inhibition [2] 11.4% | viability increase [3] 0.18% | viability [4] 96% | viability [5] 100% | inhibition [6] 1.35% | RAM network inhibition [7] 0.1%

COc1ccc(C2CC(=O)N3CN(c4ccc(C)c(Cl)c4)CSC3=C2C#N)cc1OC (configuration not stated)
inactive: growth inhibition [1] 2.02% | growth inhibition [2] 21.1% | viability increase [3] -4.27% | viability [4] 85.7% | viability [5] 93.6% | inhibition [6] 0.435% | RAM network inhibition [7] -1.09%

CN(C)c1ccc(C2C3C(=O)NC(=O)C3ON2c2ccc(Cl)cc2)cc1 (configuration not stated)
inactive: growth inhibition [1] -0.19% | growth inhibition [2] 2.37% | viability increase [3] -0.83% | viability [4] 102% | viability [5] 98.6% | inhibition [6] 0.735% | RAM network inhibition [7] 4.07%

CCCCSc1nc(N)c(NC(=O)c2ccco2)c(=O)[nH]1
inactive: growth inhibition [1] -12.7% | growth inhibition [2] -14.2% | viability increase [3] -2% | viability [4] 101% | viability [5] 93.4% | inhibition [6] 1.58% | RAM network inhibition [7] 0.8%

CCOc1ccc(OCC)c(NC(=O)C2CCCN2S(=O)(=O)c2cccc3cccnc23)c1 (configuration not stated)
inactive: growth inhibition [1] -0.54% | growth inhibition [2] 8.82% | viability increase [3] -3.84% | viability [4] 69.8% | viability [5] 65.7% | inhibition [6] -0.48% | RAM network inhibition [7] 5.36%

Cn1c(=O)oc2cc(S(=O)(=O)N3CCc4ccccc4C3)ccc21
inactive: growth inhibition [1] -14.7% | growth inhibition [2] -5.15% | viability increase [3] -2.36% | viability [4] 99.2% | viability [5] 91.9% | inhibition [6] 2.58% | RAM network inhibition [7] 5.77%

CC1CCN(S(=O)(=O)c2ccc3c(c2)oc(=O)n3CC(=O)NCc2ccc3c(c2)OCO3)CC1
inactive: growth inhibition [1] -1.64% | growth inhibition [2] -15.8% | viability increase [3] 4.02% | viability [4] 81.4% | viability [5] 76.7% | inhibition [6] 3.27% | RAM network inhibition [7] 2.06%

O=C(OCCNc1ncc(C(F)(F)F)cc1Cl)c1ccc(S(=O)(=O)N2CCOCC2)cc1
inactive: growth inhibition [1] -5% | growth inhibition [2] -18.4% | viability increase [3] -2.03% | viability [4] 88.8% | viability [5] 97.9% | inhibition [6] 1.17% | RAM network inhibition [7] 9.46%

COc1ccc(-n2ncc3c(N4CCN(c5cc(C)ccc5C)CC4)ncnc32)cc1
inactive: growth inhibition [1] -8.7% | growth inhibition [2] 4.27% | viability increase [3] -4.46% | viability [4] 61.3% | viability [5] 68% | inhibition [6] 2.01% | RAM network inhibition [7] 3.49%

C=CCSc1nc2c(c(=O)[nH]c(=O)n2C)n1Cc1ccc(C)cc1
inactive: growth inhibition [1] -12.1% | growth inhibition [2] -7.22% | viability increase [3] -3.38% | viability [4] 90.1% | viability [5] 86.4% | inhibition [6] 2.6% | RAM network inhibition [7] 7.02%

Nc1nc2c(c3c1c(=O)oc1ccccc13)CCCCC2
inactive: growth inhibition [1] -4.79% | growth inhibition [2] 5.31% | viability increase [3] -2.59% | viability [4] 94.9% | viability [5] 96.2% | inhibition [6] 2.28% | RAM network inhibition [7] 2.05%

COc1ccc(N2CCN(S(=O)(=O)c3cccc4cccnc34)CC2)cc1
inactive: growth inhibition [1] -3.57% | growth inhibition [2] 8.34% | viability increase [3] -2.89% | viability [4] 84.9% | viability [5] 83.6% | inhibition [6] 0.47% | RAM network inhibition [7] 3.66%

Oc1cccc(/C=N/c2c(-c3ccco3)nc3ccccn23)c1
inactive: growth inhibition [1] -9.82% | growth inhibition [2] -4.22% | viability increase [3] -3.47% | viability [4] 87.7% | viability [5] 93.7% | inhibition [6] 2% | RAM network inhibition [7] 5.22%

O=C(Nc1ncc(Br)s1)C(Cc1ccccc1)n1cccc1 (configuration not stated)
inactive: growth inhibition [1] -17.7% | growth inhibition [2] -13.6% | viability increase [3] -6.2% | viability [4] 63.7% | viability [5] 58% | inhibition [6] 2.83% | RAM network inhibition [7] -0.21%

CCN1CCCC1CNC(=O)c1cc2c(-c3ccc(Cl)cc3)nn(C)c2s1 (configuration not stated)
active: viability [4] 2.03% | viability [5] 2.04%
inactive: growth inhibition [1] -7.45% | growth inhibition [2] 10.1% | viability increase [3] -8.33% | inhibition [6] 1.31% | RAM network inhibition [7] 8.33%

CCc1nc(SCC(=O)Nc2ccc(C(=O)O)cc2)n[nH]1
inactive: growth inhibition [1] 11.2% | growth inhibition [2] 0.705% | viability increase [3] -1.05% | viability [4] 94.7% | viability [5] 98.4% | inhibition [6] -0.24% | RAM network inhibition [7] -2.73%

c1ccc(Cn2ncc3ccccc32)cc1
inactive: growth inhibition [1] -3.05% | growth inhibition [2] 4.4% | viability increase [3] -1.05% | viability [4] 94.8% | viability [5] 98% | inhibition [6] -0.165% | RAM network inhibition [7] -0.97%

COc1ccc(-n2ncc3c(N(C)C4CCCCC4)ncnc32)cc1
inactive: growth inhibition [1] -13.1% | growth inhibition [2] -9.66% | viability increase [3] -3.73% | viability [4] 85.5% | viability [5] 77.9% | inhibition [6] 1.76% | RAM network inhibition [7] 4.58%

Cc1nn(C)cc1CN(C)C(=O)c1sc2cccc(Cl)c2c1Cl
inactive: growth inhibition [1] -4.77% | growth inhibition [2] 5.83% | viability increase [3] 0.61% | viability [4] 84.1% | viability [5] 82.1% | inhibition [6] -0.12% | RAM network inhibition [7] 3.58%

O=C1c2oc3ccc(F)cc3c(=O)c2C(c2ccc(F)cc2)N1CCCN1CCOCC1 (configuration not stated)
inactive: growth inhibition [1] -1.14% | growth inhibition [2] 6.59% | viability increase [3] 0.11% | viability [4] 106% | viability [5] 97.5% | inhibition [6] 1.92% | RAM network inhibition [7] -0.47%

Cc1cccc(NC(=O)CC2SC(=NC3CCCCC3)NC2=O)c1 (configuration not stated)
inactive: growth inhibition [1] -5.5% | growth inhibition [2] -21.6% | viability increase [3] 0.92% | viability [4] 99.2% | viability [5] 94.9% | inhibition [6] 0.415% | RAM network inhibition [7] 4.77%

CCOC(=O)C1C(=O)NC(SC)=C(C#N)C1c1ccccc1F (configuration not stated)
inactive: growth inhibition [1] -2.39% | growth inhibition [2] -17% | viability increase [3] -2.97% | viability [4] 90.8% | viability [5] 95.5% | inhibition [6] -1% | RAM network inhibition [7] -1.66%

Cc1nnc(NC(=O)CSc2nnc(CNC(=O)c3ccccc3)n2-c2ccccc2)s1
inactive: growth inhibition [1] -5% | growth inhibition [2] -0.57% | viability increase [3] 0% | viability [4] 96.1% | viability [5] 96.5% | inhibition [6] 3% | RAM network inhibition [7] 3.59%

Cc1cc(NC(=O)NC2(C(F)(F)F)Oc3ccc(Cl)cc3O2)no1 (configuration not stated)
inactive: growth inhibition [1] -3.33% | growth inhibition [2] -23% | viability increase [3] -5.78% | viability [4] 32.6% | viability [5] 42.5% | inhibition [6] 3.26% | RAM network inhibition [7] 7.87%

COc1ccc(NC(=O)CSc2nnc(-c3ccccn3)n2N)cc1
inactive: growth inhibition [1] -5.41% | growth inhibition [2] 13.7% | viability increase [3] -0.74% | viability [4] 101% | viability [5] 97.3% | inhibition [6] 0.535% | RAM network inhibition [7] 4.82%

CCn1c(C(C)NC(C)=O)nc2ccccc21 (configuration not stated)
inactive: growth inhibition [1] -13.6% | growth inhibition [2] -5.8% | viability increase [3] 0.8% | viability [4] 112% | viability [5] 106% | inhibition [6] 2.2% | RAM network inhibition [7] 3.48%

Cn1c(=O)c2cc(S(=O)(=O)NC(C(=O)NCc3cccnc3)c3ccccc3)ccc2n(C)c1=O (configuration not stated)
inactive: growth inhibition [1] -17% | growth inhibition [2] -18.3% | viability increase [3] -1.54% | viability [4] 91.2% | viability [5] 94.2% | inhibition [6] 1.32% | RAM network inhibition [7] 1.81%

CCc1ccc(NC(=O)c2cnc3n(c2=O)CCS3)cc1
inactive: growth inhibition [1] -1.06% | growth inhibition [2] 0.895% | viability increase [3] -2.9% | viability [4] 95.2% | viability [5] 85.9% | inhibition [6] 2.82% | RAM network inhibition [7] 0.15%

O=C(NCCCN1CCC(Cc2ccccc2)CC1)C1CCC(=O)N1C1CCCC1 (configuration not stated)
inactive: growth inhibition [1] 0.095% | growth inhibition [2] 10.8% | viability increase [3] -0.92% | viability [4] 79.7% | viability [5] 96.9% | inhibition [6] 0.3% | RAM network inhibition [7] 1.85%

Cc1cc(=O)[nH]c(Cc2ccc(OC(C)C)cc2)n1
inactive: growth inhibition [1] -6.43% | growth inhibition [2] -15.4% | viability increase [3] -1.17% | viability [4] 98.4% | viability [5] 93.2% | inhibition [6] 1.98% | RAM network inhibition [7] 5.82%
